In ChEMBL document CHEMBL2417442, “Modulation of αvβ₃- and α₅β₁-integrin-mediated adhesion by dehydro-β-amino acids containing peptidomimetics” (Eur J Med Chem, 2013) one finds inhibition and IC50 data, which are given here for 11 molecules.

pIC50: −log10 of the molar value. Calls of active or inactive are those of the source. The calls are words filed in the database; no cut-off is given here.

As a reminder, the pIC50 is −log10 of the IC50, conventionally taken in molar units. Low values mean a high IC50, high ones a low IC50.

Experiment [1] addresses T1, Integrin alpha-V/beta-3 (Homo sapiens, UniProt P05106+P06756). The experiment can be described thus: Inhibition of alphaVbeta3 integrin in human DAOY cells assessed as inhibition of fibronectin-induced ERK1/2 phosphorylation at 10 uM incubated for 30 mins prior to fibronectin challenge measured after 90 mins by Western blotting analysis. The experiment is classed as cell-based. Put shortly: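 DAOY medulloblastoma cells serum-starved 16 h in DMEM, detached, then given compound at 10 µM for 30 min. Plated 90 min on fibronectin (10 µg/ml)-coated, BSA-blocked plates; suspension cells as control. Lysed with phosphatase inhibitors, separated on 12% SDS-PAGE and immunoblotted for phospho-ERK1/2 and total ERK1/2.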
For orientation: In western blotting, separated proteins are transferred to a membrane and probed.

In experiment [2] the target is T1, Integrin alpha-V/beta-3. The experiment can be described thus: Inhibition of alphaVbeta3 integrin-mediated human DAOY cell adhesion to fibronectin incubated for 30 mins before plating measured after 1 hr. The experiment is classed as protein-complex assay. Put shortly: (§1)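 Cells pre-incubated with a range of compound concentrations for 30 min at room temperature. Then 50000 cells/well plated on fibronectin (10 µg/mL) coated overnight at 4°C and left 1 h at room temperature. After PBS washes, adherent cells were quantified by hexosaminidase activity: 4-nitrophenyl-N-acetyl-β-D-glucosaminide in citrate buffer pH 5 with Triton X-100, stopped with glycine/EDTA pH 10.4, read at 405 nm. Quadruplicates, at least three repeats; IC50 fitted.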

The target of experiment [3] is T2, Integrin alpha-5/beta-1 (Homo sapiens, UniProt P05556+P08648). The experiment can be described thus: Inhibition of alpha5beta1 integrin-mediated human K562 cell adhesion to fibronectin incubated for 30 mins before plating measured after 1 hr. The experiment is classed as protein-complex assay. Put shortly:
as §1
Target sequence in this assay (P05556 21-798 limits assumed): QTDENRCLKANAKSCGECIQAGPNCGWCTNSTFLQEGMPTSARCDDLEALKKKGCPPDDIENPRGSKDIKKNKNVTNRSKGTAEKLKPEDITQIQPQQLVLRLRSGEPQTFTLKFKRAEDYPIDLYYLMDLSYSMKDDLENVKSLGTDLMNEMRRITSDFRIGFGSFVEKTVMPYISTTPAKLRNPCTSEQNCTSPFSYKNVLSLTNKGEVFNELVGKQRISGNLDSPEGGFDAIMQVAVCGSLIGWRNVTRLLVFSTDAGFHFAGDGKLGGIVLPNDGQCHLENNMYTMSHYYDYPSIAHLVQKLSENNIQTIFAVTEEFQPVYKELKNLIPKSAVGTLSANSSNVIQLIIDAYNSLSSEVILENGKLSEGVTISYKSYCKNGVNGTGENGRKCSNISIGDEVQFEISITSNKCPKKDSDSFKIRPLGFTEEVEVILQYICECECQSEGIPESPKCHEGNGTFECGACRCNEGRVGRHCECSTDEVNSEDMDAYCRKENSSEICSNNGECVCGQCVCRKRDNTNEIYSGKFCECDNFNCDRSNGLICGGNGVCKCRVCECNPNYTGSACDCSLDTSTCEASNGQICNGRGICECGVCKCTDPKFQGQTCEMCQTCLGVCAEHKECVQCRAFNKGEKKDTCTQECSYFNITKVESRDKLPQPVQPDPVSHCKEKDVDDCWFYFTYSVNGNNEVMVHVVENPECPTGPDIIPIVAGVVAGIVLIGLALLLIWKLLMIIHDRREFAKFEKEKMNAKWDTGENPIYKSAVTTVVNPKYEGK
Target sequence in this assay (P08648 42-894 limits assumed): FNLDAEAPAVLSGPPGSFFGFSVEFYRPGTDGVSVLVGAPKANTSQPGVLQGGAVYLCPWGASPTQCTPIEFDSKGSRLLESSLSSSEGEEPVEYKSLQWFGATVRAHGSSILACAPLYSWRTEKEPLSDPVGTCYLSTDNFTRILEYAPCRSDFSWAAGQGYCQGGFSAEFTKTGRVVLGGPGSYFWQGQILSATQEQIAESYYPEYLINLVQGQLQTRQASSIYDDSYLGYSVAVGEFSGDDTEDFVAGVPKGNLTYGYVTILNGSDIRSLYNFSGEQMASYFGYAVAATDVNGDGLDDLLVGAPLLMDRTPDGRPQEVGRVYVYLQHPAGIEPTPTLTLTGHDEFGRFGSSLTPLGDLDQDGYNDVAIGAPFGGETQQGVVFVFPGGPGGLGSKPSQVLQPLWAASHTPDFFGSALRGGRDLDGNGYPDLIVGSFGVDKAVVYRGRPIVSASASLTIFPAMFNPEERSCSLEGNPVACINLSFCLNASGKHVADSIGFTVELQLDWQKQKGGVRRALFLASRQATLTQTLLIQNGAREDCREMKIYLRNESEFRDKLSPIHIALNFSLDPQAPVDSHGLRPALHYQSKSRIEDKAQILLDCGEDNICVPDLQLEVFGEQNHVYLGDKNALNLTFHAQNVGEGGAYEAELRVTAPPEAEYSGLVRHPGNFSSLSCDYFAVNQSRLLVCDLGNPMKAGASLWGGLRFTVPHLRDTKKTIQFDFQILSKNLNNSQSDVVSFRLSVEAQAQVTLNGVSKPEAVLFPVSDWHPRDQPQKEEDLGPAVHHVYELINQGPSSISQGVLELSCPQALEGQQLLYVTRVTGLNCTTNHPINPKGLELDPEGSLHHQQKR
Target sequence in this assay (P08648 895-1049 limits assumed): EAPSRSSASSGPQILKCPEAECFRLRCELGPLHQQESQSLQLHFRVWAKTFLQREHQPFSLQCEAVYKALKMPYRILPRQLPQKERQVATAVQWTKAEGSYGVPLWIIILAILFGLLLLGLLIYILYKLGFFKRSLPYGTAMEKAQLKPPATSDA

In experiment [4] the target is T2, Integrin alpha-5/beta-1. The experiment in a line: Inhibition of alpha5beta1 integrin in human K562 cells assessed as inhibition of fibronectin-induced ERK1/2 phosphorylation at 10 uM incubated for 60 mins prior to fibronectin challenge measured after 60 mins by Western blotting analysis. The experiment is classed as cell-based. Put shortly: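 K562 cells, PMA-differentiated (25 ng/mL for 40 h), then serum-starved 16 h in RPMI-1640 with 1% FBS. Compound at 10 µM for 60 min in suspension, then plated 60 min on fibronectin (10 µg/ml)-coated, 1% BSA-blocked plates. Suspension cells served as control and PMA 65 nM as positive control. Lysates run on 12% SDS-PAGE and blotted for phospho- and total ERK1/2. pERK normalized to total ERK by densitometry; mean ± SEM, n=6.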

Experiment [5] concerns the target T1, Integrin alpha-V/beta-3. The experiment in a line: Inhibition of alphaVbeta3 integrin-mediated human SK-MEL-24 cell adhesion to fibronectin incubated for 30 mins before plating measured after 1 hr. The format is protein-complex assay. Put shortly:
as §1
Target sequence in this assay (P05106 27-788 limits assumed): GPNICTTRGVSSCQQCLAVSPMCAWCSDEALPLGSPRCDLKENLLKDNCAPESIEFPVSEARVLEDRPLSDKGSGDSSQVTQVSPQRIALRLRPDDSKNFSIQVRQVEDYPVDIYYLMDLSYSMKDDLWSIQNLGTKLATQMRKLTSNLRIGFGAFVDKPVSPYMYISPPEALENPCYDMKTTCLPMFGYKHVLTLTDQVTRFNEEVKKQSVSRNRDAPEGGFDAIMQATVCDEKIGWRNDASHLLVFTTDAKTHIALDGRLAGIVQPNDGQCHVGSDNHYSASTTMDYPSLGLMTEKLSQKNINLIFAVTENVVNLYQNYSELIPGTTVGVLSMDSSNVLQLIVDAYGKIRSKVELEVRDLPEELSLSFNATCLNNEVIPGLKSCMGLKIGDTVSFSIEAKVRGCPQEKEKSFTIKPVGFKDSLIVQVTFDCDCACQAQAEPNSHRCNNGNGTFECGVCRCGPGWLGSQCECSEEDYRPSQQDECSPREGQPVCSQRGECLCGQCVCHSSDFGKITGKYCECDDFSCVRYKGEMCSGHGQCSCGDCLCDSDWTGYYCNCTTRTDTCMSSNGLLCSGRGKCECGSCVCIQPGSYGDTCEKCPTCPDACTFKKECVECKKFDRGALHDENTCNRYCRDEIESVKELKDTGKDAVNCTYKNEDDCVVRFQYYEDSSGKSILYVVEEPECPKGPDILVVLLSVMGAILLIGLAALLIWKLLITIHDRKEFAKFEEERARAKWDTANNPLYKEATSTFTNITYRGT
Target sequence in this assay (P06756 31-889 limits assumed): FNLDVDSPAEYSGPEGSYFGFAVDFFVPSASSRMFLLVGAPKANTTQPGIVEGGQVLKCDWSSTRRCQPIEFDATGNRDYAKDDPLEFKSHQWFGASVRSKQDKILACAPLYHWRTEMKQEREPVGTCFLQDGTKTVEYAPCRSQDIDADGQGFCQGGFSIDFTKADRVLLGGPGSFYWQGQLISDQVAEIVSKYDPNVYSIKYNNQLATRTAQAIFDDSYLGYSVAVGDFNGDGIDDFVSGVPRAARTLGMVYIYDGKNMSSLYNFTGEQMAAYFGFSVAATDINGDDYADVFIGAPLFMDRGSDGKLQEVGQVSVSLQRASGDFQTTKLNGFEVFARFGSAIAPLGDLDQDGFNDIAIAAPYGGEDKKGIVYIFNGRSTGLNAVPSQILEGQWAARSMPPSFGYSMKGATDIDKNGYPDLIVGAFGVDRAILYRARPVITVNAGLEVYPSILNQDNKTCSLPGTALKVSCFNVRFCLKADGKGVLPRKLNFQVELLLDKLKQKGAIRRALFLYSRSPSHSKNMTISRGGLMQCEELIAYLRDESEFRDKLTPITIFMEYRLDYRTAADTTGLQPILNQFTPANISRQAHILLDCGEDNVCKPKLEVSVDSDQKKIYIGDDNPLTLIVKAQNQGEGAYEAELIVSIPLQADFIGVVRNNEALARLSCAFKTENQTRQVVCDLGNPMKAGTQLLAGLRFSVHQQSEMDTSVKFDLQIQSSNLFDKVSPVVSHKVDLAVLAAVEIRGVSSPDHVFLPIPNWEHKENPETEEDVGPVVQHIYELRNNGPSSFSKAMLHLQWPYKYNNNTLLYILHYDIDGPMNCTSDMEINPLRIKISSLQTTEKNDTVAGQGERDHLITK
Target sequence in this assay (P06756 891-1048 limits assumed): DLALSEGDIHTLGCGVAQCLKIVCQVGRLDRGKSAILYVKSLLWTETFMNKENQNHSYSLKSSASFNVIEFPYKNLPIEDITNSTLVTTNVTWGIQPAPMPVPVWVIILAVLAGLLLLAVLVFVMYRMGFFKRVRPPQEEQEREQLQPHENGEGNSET

Take `C/C=C(\C(=O)NCC(=O)O)C(NCc1ccc(NC(=O)CN)cc1)C(C)C` (configuration not stated): the inhibition result on Integrin alpha-V/beta-3 [1], at Integrin alpha-V/beta-3 [2] and on Integrin alpha-5/beta-1 [4] was “Active” in each case. Besides, the pIC50 at Integrin alpha-5/beta-1 [3] was 6.77; against Integrin alpha-V/beta-3 [5] it was 6.57.

H-GRGDTP-OH: the pIC50 against Integrin alpha-5/beta-1 [3] was 6.03; against Integrin alpha-V/beta-3 [5] it was 9.21.

For `CC1=C(C(=O)NCc2ccc(N)cc2)C(C(C)C)N(C(=O)CC(=O)O)O1` (configuration not stated), the negative-log IC50 (pIC50) against Integrin alpha-5/beta-1 [3] is 5.98; against Integrin alpha-V/beta-3 [5] it was 5.06.

Take `CCCN(C(=O)CC(=O)O)C1=C(C)CC(c2ccccc2)N([C@@H](C)c2ccc(N)cc2)C1=O` (some centres not stated): the pIC50 at Integrin alpha-5/beta-1 [3] was 7.24; against Integrin alpha-V/beta-3 [5] it was 7.15.

Regarding `C/C=C1\C(=O)N(CC(=O)O)C(=O)N(Cc2ccc(NC(=O)CN)cc2)C1C(C)C` (configuration not stated), the pIC50 at Integrin alpha-5/beta-1 [3] and against Integrin alpha-V/beta-3 [5] was less than 4.00 in each case.

As for `C/C=C(\C(=O)NCC(=O)O)C(C)NCc1ccc(N)cc1` (configuration not stated), the inhibition result on Integrin alpha-V/beta-3 [1] and on Integrin alpha-V/beta-3 [2] was “Active” throughout. Also, the negative-log IC50 (pIC50) is 5.01 against Integrin alpha-5/beta-1 [3] and 6.92 on Integrin alpha-V/beta-3 [5].

With `C/C=C(\C(=O)O)C(C)NCc1ccc(N)cc1` (configuration not stated), the pIC50 against Integrin alpha-5/beta-1 [3] is 7.72; at Integrin alpha-V/beta-3 [5] it was less than 4.00.

Take `C/C=C(\C(=O)NCC(=O)O)C(NCc1ccc(N)cc1)C(C)C` (configuration not stated): the pIC50 against Integrin alpha-5/beta-1 [3] was 6.66; against Integrin alpha-V/beta-3 [5], 5.70.

In the case of H-GRGDNP-OH, the negative-log IC50 (pIC50) was less than 4.00 against Integrin alpha-5/beta-1 [3] and 6.64 on Integrin alpha-V/beta-3 [5].

As for `C/C=C(\C(=O)O)C(NCc1ccc(N)cc1)C(C)C` (configuration not stated), the results for the pIC50 on Integrin alpha-5/beta-1 [3] and against Integrin alpha-V/beta-3 [5] were 5.01 and 5.83, respectively.

Take `C/C=C(\C(=O)O)C(NCc1ccc(N)cc1)C1CCCCC1` (configuration not stated): the values for the pIC50 against Integrin alpha-5/beta-1 [3] and on Integrin alpha-V/beta-3 [5] were 5.68 and 6.08, respectively.
